# Hits are enriched below; roughly 1.9% of the tested compounds scored in any of these assays.
# Runt-CBFb FRET – inhibitors of human RUNX1 Runt domain binding to CBFb; AID 1496; 220,000 compounds, 0.46% hits; inhibition, % at 20 µM; Cerulean-Runt/Venus-CBFb FRET ratio 530/480, 1 h;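 active = inhibition over about 50% at 20 µM in the single-dose screen, limit read from the data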;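 note: 0% = DMSO wells and 100% = excess unlabeled CBFb competitor control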
#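 Assay system: Cerulean-tagged RUNX1 Runt domain (FRET donor) fusion protein / Amount: 100 nM each of Venus-CBFb and Cerulean-Runt domain / Medium: Tris buffer pH 7.5 with salts and BSA / Also added: Venus-CBFb 100 nM / Schedule: 1 h complex formation plus 1 h compound treatment, room temperature / Signal: FRET fluorescence / Read-out: loss of energy transfer signal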
# LANA-H2A inh – blocks KSHV LANA binding to histone H2A/H2B; cell-free LANA-H2A/H2B peptide, fluorescence polarization; 320,000 compounds, 0.6% hits; inhibition, % (concentration not given with the values); in the data active = inhibition mostly above about 10%, no sharp cut-off; inactive = mostly below about 6.7%
# RanGTP-Imp inh – inhibitors of RanGTP-importin-beta interaction, primary screen, biochemical, FRET, CFP-Ran, YFP-importin-beta, homogeneous; inhibition, % (no concentration beside the values); 300,000 compounds, 1.1% hits; cell-free CFP-Ran/YFP-importin-beta FRET ratio;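 active = more than half of the replicate wells show a fall in the fluorescence ratio signal beyond about 16%, limit read from the data, passing the limit was not always enough; inconclusive = exactly half of the replicate wells pass the set limit; inactive = fewer than half of replicates pass the limit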;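 note: 0% = DMSO wells and 100% = Ran loaded with GDP instead of GTP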
# HDAC3 inhib – blocks human histone deacetylase 3 | O15379 | recombinant HDAC3, fluorogenic peptide/trypsin coupled, fluorescence | inhibition, % at 8.3 µM | 320,000 compounds, 0.15% hits | AID 2718; in the data active = inhibition above about 26%, passing the limit was not always enough; inconclusive = no clear call, values can overlap the other calls
# Target sequence (O15379 whole entry, looked up): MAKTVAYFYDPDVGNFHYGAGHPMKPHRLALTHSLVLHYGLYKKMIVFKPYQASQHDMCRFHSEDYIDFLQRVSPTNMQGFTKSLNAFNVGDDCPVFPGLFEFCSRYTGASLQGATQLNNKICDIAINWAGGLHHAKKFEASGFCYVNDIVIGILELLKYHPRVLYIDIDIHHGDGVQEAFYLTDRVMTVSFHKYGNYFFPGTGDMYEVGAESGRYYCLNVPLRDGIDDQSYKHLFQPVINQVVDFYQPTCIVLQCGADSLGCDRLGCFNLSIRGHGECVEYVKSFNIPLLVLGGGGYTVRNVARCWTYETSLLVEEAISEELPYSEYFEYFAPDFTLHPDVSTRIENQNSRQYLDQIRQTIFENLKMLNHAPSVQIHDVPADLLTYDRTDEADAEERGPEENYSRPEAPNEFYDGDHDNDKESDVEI
# CaV13 ICDI inh – Primary screen for inhibitors of IQ motif and Ca2+-dependent inactivation inhibitor domain binding in CACNA1D, Förster resonance energy transfer in living cells, …; 340,000 compounds, 0.098% hits; HEK cells, CFP/YFP FRET ICDI-IQ, plate reader, 10 min; percent FRET-ratio fall versus neutral wells; inhibition, % at 12.3 µM;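 active = mean replicate inhibition of at least 30% and at least 1% of replicates passing that level; inconclusive = only one of the two criteria is met; inactive = neither criterion is met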;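 note: 0% = median of the neutral control wells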
# Runt-SMMHC FRET – inhibitors of human RUNX1 Runt domain binding to CBFb-SMMHC; Cerulean-Runt/Venus-CBFb-SMMHC FRET ratio 530/480, 1 h; inhibition, % at 20 µM; 220,000 compounds, 0.74% hits; AID 1434;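 active = mean inhibition across duplicate retests at 20 µM reaching about 50%, limit read from the data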;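 note: 0% = DMSO wells and 100% = wells with excess untagged CBFb-SMMHC; inhibitors lower the FRET ratio by blocking Runt binding to CBFb-SMMHC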
# YIC FRET counter – counter-screen for RanGTP-importin-beta inhibitors: YIC FRET probe. shares compounds with RanGTP-Imp inh. Purified YIC probe, intramolecular FRET ratio YFP/CFP. IC50, µM. 1,000 compounds, 40% hits. AID 435026;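 active = fitted half-maximal inhibitory concentration no more than tenfold above the top dose tested; inconclusive = flat fit with 30 to 70% activity, or poor fit; inactive = half-maximal concentration beyond tenfold above the top dose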
# * hit, by the source's call; ? = inconclusive; . = no result shown.
SMILES,Runt-CBFb FRET,LANA-H2A inh,RanGTP-Imp inh,HDAC3 inhib,CaV13 ICDI inh,Runt-SMMHC FRET,YIC FRET counter
O=C(NCCSc1ccccc1)c1ccccc1F,.,0,-4,-8,-20,.,.
O=C1C=C(NCc2ccc(Cl)cc2)CC(c2ccco2)C1 (stereo not given),-2,-3,6,-9,-5,-3,.
CCOC(=O)c1c(N)n(CCOC(=O)c2cccs2)c2nc3ccccc3nc12,45,0,23*,-7,.,109*,37*
COc1cccc(CNC(=O)CCC(=O)N2CCOCC2)c1,.,1,.,-4,-2,.,.
O=c1nc(-c2ccccc2Cl)c2cc(F)ccc2[nH]1,.,1,25*,-9,-6,.,>50
C[C@@H]1CN([C@H](C)CO)C(=O)c2cccc(NC(=O)c3ccc(-c4nccs4)cc3)c2O[C@@H]1CN(C)CC1CC1,.,.,.,.,.,.,>50
CCOC(=O)/C(C#N)=C\c1ccc(N2CCN(C)CC2)cc1,14,-2,21*,-4,-4,44,16*
COc1ccc(S(=O)(=O)N2CCC3(CC2)CC(=O)c2ccccc2O3)cc1,.,2,1,1,-5,.,.
COc1cc2c(cc1OC)CN(Cc1ccccc1)CC2,.,0,18*,-4,-5,.,>50
Cc1ccc2nc(-c3ccccc3)cc(C(=O)N3CC(C)OC(C)C3)c2c1 (stereo not given),.,2,4,-10,-2,.,.
CCN(CC(=O)Nc1c(F)cccc1F)C(=O)c1ccc(C#N)cc1,.,4,-20,.,-19,.,.
Oc1[nH]c2ccc(Br)cc2c1N=NC(=S)N1CCOCC1,19,3,-3,.,-2,11,.
O=C(OCc1nnc(-c2ccccc2)o1)c1cc(S(=O)(=O)N2CCOCC2)c(Cl)cc1Cl,-1,3,2,3,.,-3,.
COc1cc2c(cc1OC)CN(Cc1cc(=O)oc3c(C)c(C)ccc13)CC2,-17,-1,20*,2,-17,-41,>50
COc1cc(OC)cc(C(=O)Nc2sc3c(c2C(N)=O)CCC3)c1,.,-9,18*,-4,-3,.,>26
Cc1onc(-c2ccccc2)c1C(=O)Nc1ccon1,2,5,-5,-2,-4,-2,.
C=CCNC(=O)c1cccc(OC2CCN(CC(C)(C)C)CC2)c1,.,-1,18*,-8,10,.,>50
CCCOc1ccc(C2C(C(=O)OC)=CN(CCOC)C=C2C(=O)OC)cc1,88*,1,25*,-107,-4,.,17*
CN(C)/C=C1\N=C(c2cccnc2Oc2ccc(Cl)cc2)OC1=O,2,4,-1,5,-13,-4,.
CCN1/C(=C2\SC(=S)N(Cc3ccccc3)C2=O)Sc2ccccc21,-153,6,24*,-2,-3,-27,>50
COc1cc2c(cc1OC)CN(Cc1cccs1)CC2,6,1,18*,-8,.,7,>50
Oc1ccc(-c2[nH]ncc2-c2cccc3cccnc23)c(O)c1,0,1,17*,7,-2,2,>50
O=c1cc(N2CCC3(CC2)OCCO3)[nH]c(=O)n1-c1ccc(Br)cc1,0,.,17*,.,.,2,>50
CC(C)Cn1ccc(=O)n(CC(C)C)c1=O,1,7,2,-3,-7,4,.
Cc1ccc(N=Nc2ccc(O)c(P(=O)(c3ccccc3)c3ccccc3)c2)cc1,-5,7,9,-8,-15,0,.
COc1ccccc1C1C=C(c2ccc(C)cc2)Nc2nnnn21 (stereo not given),-2,0,-2,2,-6,-14,.
COc1cccc(CNS(=O)(=O)/C=C/c2ccc3c(c2)OCO3)c1,-1,-3,-1,-6,-5,3,.
